Measurements gathered from unrelated publications.
Protocols differ between the studies behind these lines. ≈ marks a conversion by molar mass, not a printed value.

With N#Cc1nc[n]([Au][PH](c2ccccc2)(c2ccccc2)c2ccccc2)c1C#N the IC50 was 64 µM (IMR-90; cell growth or viability, MTT; 48 h).
For [H]/N=C(/N)N[C@H]1[C@H](O)[C@@H](O)[C@H](O[C@@H]2O[C@@H](C)[C@](O)(C=O)[C@H]2O[C@@H]2O[C@@H](CO)[C@H](O)[C@@H](O)[C@@H]2NC)[C@@H](N/C(N)=N\[H])[C@@H]1O, the MIC was 2 µg/mL (≈ 3.44 µM) (Klebsiella pneumoniae; microbial growth, broth dilution; ATCC43816).
The MIC of C[C@@H](O)[C@H]1C(=O)N2C(C(=O)O)=C(S[C@@H]3CN[C@H](C(=O)N(C)C)C3)[C@H](C)[C@H]12 is reported as greater than 8 µg/mL (Klebsiella pneumoniae; microbial growth; ATCCBAA1705; drug-resistant strain).
Clc1nc[n]([Au][PH](c2ccccc2)(c2ccccc2)c2ccccc2)c1Cl has an IC50 of 54.9 µM (IMR-90; cell growth or viability, MTT; 48 h).
N.N.[Cl][Pt][Cl] has an inhibition of 95% (CA46; cell growth or viability, ATP luminescence; 10 µM, 72 h).
The MIC90 of NNC(=O)c1ccncc1 is reported as 0.24 µg/mL (≈ 1.75 µM) (Mycobacterium tuberculosis variant bovis BCG; microbial growth; BCG).
C[C@H]1COc2c(N3CCN(C)CC3)c(F)cc3c(=O)c(C(=O)O)cn1c23 gave an MIC of greater than 8 µg/mL (Klebsiella pneumoniae; microbial growth; ATCCBAA1705; drug-resistant strain).
With NCC[C@H](O)C(=O)N[C@@H]1C[C@H](N)[C@@H](O[C@H]2O[C@H](CN)[C@@H](O)[C@H](O)[C@H]2O)[C@H](O)[C@H]1O[C@H]1O[C@H](CO)[C@@H](O)[C@H](N)[C@H]1O the MIC50 was 0.32 µg/mL (≈ 0.546 µM) (Mycobacterium tuberculosis variant bovis BCG; microbial growth; BCG).
c1ccc([Se][Au]=[c]2n(C3CCCCC3)ccn2C2CCCCC2)cc1 gave an IC50 of 1.1 µM (HT-29; cell growth or viability, crystal violet).
